Screening data deposited in PubChem BioAssay by Sanford-Burnham Center for Chemical Genomics.
LMPTP block: LMPTP phosphatase inhibitors, primary screen, biochemical, fluorescence intensity, uHTS; recombinant LMPTP-A, OMFP fluorogenic substrate; inhibition, % at 20 µM; Low molecular weight phosphotyrosine protein phosphatase (Homo sapiens), P24666; actives 0.22% (n = 360,000); AID 651560, 2012;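 active = compounds that cut the enzyme signal by at least half of the control window in the single-dose screen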;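 note: plate controls were DMSO wells with enzyme plus substrate for no effect and substrate without enzyme for full effect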
Target sequence (P24666 whole entry, looked up): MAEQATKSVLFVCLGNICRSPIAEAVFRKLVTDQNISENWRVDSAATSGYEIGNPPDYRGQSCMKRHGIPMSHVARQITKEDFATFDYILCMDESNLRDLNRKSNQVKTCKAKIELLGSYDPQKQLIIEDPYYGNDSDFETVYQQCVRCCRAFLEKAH
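Buffer or medium: Bis-Tris pH 6.0, DTT, detergent; Assay system: LMPTP-A enzyme; Quantity: 0.625 nM enzyme; Detection: endpoint fluorescence intensity; Times: 50 min dark incubation at room temperature; Controls: substrate-only low control, DMSO enzyme-plus-substrate high control; Doses: single 20 µM dose; Read-out: percent inhibition versus substrate-only and uninhibited controls; Reagent: 400 µM OMFP.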
DNMT1 inh: human DNMT1 methyltransferase inhibitors, primary screen, biochemical, molecular beacon, fluorescence, HinP1I cleavage, uHTS; DNA (cytosine-5)-methyltransferase 1 (Homo sapiens), P26358; inhibition (reported as % activation of signal), % at 10 µM; actives 0.83% (n = 360,000); AID 588458, 2011; in the data active = inhibition above about 50%
STEP block: STEP phosphatase inhibitors, primary screen, biochemical, fluorescence intensity, uHTS. Tyrosine-protein phosphatase non-receptor type 5 (Homo sapiens), P54829. recombinant STEP, OMFP fluorogenic substrate. inhibition, % at 20 µM. actives 0.25% (n = 360,000);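 active = inhibition at 20 µM, scaled per plate between control wells, above about 37%, limit read from the data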;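 note: 0% = DMSO with enzyme and substrate and 100% = substrate only without enzyme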
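Material: STEP (striatal-enriched tyrosine phosphatase) enzyme, cell-free; Compound dosing: 20 µM single dose in 1% DMSO; Technique: fluorescence read at 480 nm ex / 540 nm em; Times: reaction 20 min, ambient temperature; Medium: 50 mM Bis-Tris pH 6.0 with 2.5 mM DTT and 0.005% Tween 20; Also added: OMFP at 25 µM.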
Scp-1 inhibitor: Scp-1 phosphatase inhibitors, primary screen, biochemical, colorimetric, uHTS; Carboxy-terminal domain RNA polymerase II polypeptide A small phosphatase 1 (Homo …; Recombinant Scp1, phosphopeptide, malachite green phosphate absorbance; inhibition, % at 20 µM; actives 0.88% (n = 340,000); AID 493091, 2011;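 active = inhibition above about 50% at 20 µM, limit read from the data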;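 note: plate controls were DMSO wells with enzyme for no effect and wells lacking enzyme for full effect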
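System: truncated SCP-1 phosphatase (76-261aa); medium: Tris acetate buffer pH 5.5 with MgCl2 and Tween-20; incubation: 45 min room-temperature reaction, 5 min colour, 30 min stabiliser; compound: single 20 µM dose, 1% DMSO; reagent: Phosphorylated 17-residue peptide substrate; read-out: % inhibition at 20 µM; technique: colorimetric free-phosphate detection, absorbance 630 nm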
SUMO1-SIM PPI: modulators of SUMO1 protein-protein interactions, primary screen, biochemical, uHTS | AID 602429, 2012 | SUMO1 binding to a labelled peptide, TR-FRET, 1 h | actives 0.33% (n = 360,000) | inhibition, % at 20 µM; in the data active = inhibition above about 37%
Target sequence (P63165 whole entry, looked up): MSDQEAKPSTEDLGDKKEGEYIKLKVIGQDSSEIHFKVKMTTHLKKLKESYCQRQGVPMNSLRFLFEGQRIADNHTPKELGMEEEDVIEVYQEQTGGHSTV
Rpn11 inh: Rpn11 (PSMD14) deubiquitinase inhibitors, primary screen, biochemical, fluorescence polarization, uHTS; human 26S proteasome, Ub4-pepOG fluorescence polarization; 20S core pre-blocked with epoxomicin; 26S proteasome non-ATPase regulatory subunit 14 (Homo sapiens), O00487; inhibition, % at 20 µM; AID 588493, 2011; actives 0.59% (n = 360,000);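 active = inhibition at 20 µM, scaled to each plate's controls, above about 33%, limit read from the data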
Target sequence (O00487 whole entry, looked up): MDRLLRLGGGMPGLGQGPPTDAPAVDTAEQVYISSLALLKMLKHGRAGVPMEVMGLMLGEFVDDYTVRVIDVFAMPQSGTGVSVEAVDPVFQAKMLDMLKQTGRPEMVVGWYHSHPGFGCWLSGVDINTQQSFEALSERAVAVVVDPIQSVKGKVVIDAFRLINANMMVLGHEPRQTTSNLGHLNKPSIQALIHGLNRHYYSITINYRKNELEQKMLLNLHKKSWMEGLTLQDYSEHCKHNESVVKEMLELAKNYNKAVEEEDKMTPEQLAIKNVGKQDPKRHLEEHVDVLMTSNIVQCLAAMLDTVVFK
* marks the source's active call; other numbers are inactive results; x = not tested or not shown. Only some compounds are listed: those with a hit (about 2.3% of all), similar ones and a draw of the others.

SMILES	LMPTP block	DNMT1 inh	STEP block	Scp-1 inhibitor	SUMO1-SIM PPI	Rpn11 inh
O=C(Nc1ccccc1F)NC1CC1	-1.6	3.4	-0.4	-5.0	56.4*	-0.3
Cc1cccc(N(Cc2ccccc2)C(=O)c2cc(S(=O)(=O)N3CCOCC3)ccc2Cl)c1	-0.4	12.0	1.3	-9.0	7.3	-0.2
c1ccc(CC2CCN(C3=Nc4cccc5cccc3c45)CC2)cc1	43.2	-6.2	1.6	11.4	-19.5	38.7*
CCOc1ccc(C(=O)NCC(=O)NC(C)c2ccc(-n3ccnc3)cc2)cc1OCC (configuration not stated)	-0.5	0.6	-2.5	-1.8	45.0*	2.1
Cc1c(C(=O)OCC2CCCO2)[nH]c2c1C(=O)CC(c1ccco1)C2 (configuration not stated)	52.7*	97.6*	2.9	83.9*	19.4	-4.1
CC(=O)c1ccc2c(c1)C1C=CCC1C(C(=O)O)N2 (configuration not stated)	11.6	91.4*	70.2*	75.4*	59.6*	13.0
Cc1ccc(C(=O)OCC(=O)NCc2cccs2)s1	-0.8	0.8	2.1	-5.8	2.9	-6.1
Nc1nnc(SCCCC(=O)c2ccc(Br)cc2)s1	-0.3	2.1	0.1	4.6	43.0*	7.3
C=CCOC(=O)c1[nH]c2c(c1C)C(=O)CC(c1ccco1)C2 (configuration not stated)	x	x	x	60.0*	x	x
COc1cccc(/C=N/NC(=O)c2cc3c(OC)cccc3[nH]2)c1O	-0.7	5.5	0.6	-10.7	51.3*	-3.2
O=C(O)/C(=C\c1cccc(F)c1)c1ccc(S(=O)(=O)N2CCCC2)s1	0.9	26.9	1.8	33.0	-2.2	-6.3
CCCCCCC(=O)Nc1cc2c(C)cc(=O)oc2cc1C	-1.3	7.5	-15.6	2.6	1.2	1.1
O=c1[nH][nH]c2c(N=Cc3ccccc3O)ccc(F)c12	70.3*	118.0*	94.2*	91.5*	91.9*	-32.6
CC1=NN(c2ccccc2)C(=O)/C1=C/C=C/C=C/N(C)C	32.5	-1.2	17.4	-4.9	-121.8	x
O=C(NCCCN1CCCC1=O)Nc1ccccc1Cl	-0.4	3.2	1.3	-10.5	-5.3	-2.6
Nc1c(C(=O)Nc2ccc(Br)cc2)sc2nc(N3CCOCC3)c3c(c12)CCCC3	-0.8	50.1*	-3.6	x	2.2	4.6
CN(C(=O)COC(=O)c1ccc(-c2ccc(O)cc2)cc1)C1CCS(=O)(=O)C1 (configuration not stated)	1.4	-0.8	-1.0	-5.8	38.6*	-4.6
Fc1ccc2c(c1)C(c1ccc(N3CCOCC3)cc1)=NNC(c1cccs1)=N2	1.6	-15.4	4.2	-4.6	-7.2	81.5*
COC(=O)c1[nH]c2cc(C)ccc2c1NC(=O)CN1CCN(c2ccccc2OC)CC1	0.1	-7.5	2.3	-3.4	-6.2	-2.5
O=c1/c(=C/c2ccco2)sc2nc(-c3ccccc3Br)nn12	2.8	23.4	2.8	15.6	18.0	13.1
C[C@@H]1CN([C@@H](C)CO)C(=O)c2cccc(NS(C)(=O)=O)c2O[C@H]1CN(C)Cc1ccc(C(=O)O)cc1	-0.9	0.5	2.8	-7.7	-2.6	-6.1
CC(CC(=O)OCC(=O)Nc1ccc2[nH]c(=O)[nH]c2c1)c1ccccc1 (configuration not stated)	0.2	2.1	-1.5	4.8	46.1*	-10.1
CCOC(=O)CCC(NC(=O)c1cncc(O)c1)C(=O)OCC (configuration not stated)	-2.2	9.5	0.9	2.7	-0.1	6.1
CCOP(=O)(Nc1ccc2oc(=O)c3ccccc3c2c1)OCC	-0.1	2.7	2.1	-7.7	-3.4	-6.3
CN(C)C(=O)C12CCC(C)(C(=O)C1Br)C2(C)C (configuration not stated)	-1.6	-0.1	-2.5	9.7	-1.5	-0.6
SMILES	LMPTP block	DNMT1 inh	STEP block	Scp-1 inhibitor	SUMO1-SIM PPI	Rpn11 inh
C/C=C/COC(=O)c1[nH]c2c(c1C)C(=O)CC(c1ccco1)C2 (configuration not stated)	61.2*	36.9	-0.1	52.4*	14.1	-12.2
OCCC1CN(Cc2cnc(-c3cccc4ccccc34)nc2)CCN1C1CCCCC1 (configuration not stated)	-0.7	23.9	4.8	0.2	-10.6	-4.1
CCCCn1c(N)c(N(CC(C)C)C(=O)COC(=O)Cc2c(C)nc3ccccc3c2C)c(=O)[nH]c1=O	1.8	-0.6	-1.6	2.4	-4.8	1.5
Cc1cc(NC(=O)CSCC(=O)N2CCN(c3ccccc3)CC2)no1	2.0	-16.6	-1.7	-12.4	5.2	9.8
CCc1ccc2c(c1)NC(=O)C2(C)Cc1ccc(C(F)(F)F)nc1 (configuration not stated)	-0.9	3.5	-2.8	x	0.8	-2.1
S=C1Cc2ccccc2N1	48.2	83.3*	21.1	-7.4	76.6*	20.6
CC(=O)c1cccc(OCc2cc(C(=O)NCc3nc(C)c(C)s3)no2)c1	-0.3	-2.2	1.5	-10.2	-0.4	9.7
COc1ccc(OCC(=O)OCC(=O)Nc2ccc3[nH]c(=O)[nH]c3c2)cc1	-2.0	5.4	-2.3	-7.5	61.9*	8.9
Cc1cc2nc(-c3cccc(Br)c3)c(Cc3ccccc3)n2c(C)c1Br	0.7	32.4	-1.6	x	3.0	23.8
N#C/C(=C\c1ccc(C(=O)O)cc1)c1nc2sc3c(c2c(=O)[nH]1)CCCC3	26.6	43.4	-6.4	75.7*	31.2	x
CC[C@@]1(O)C(=O)OCc2c1cc1n(c2=O)Cc2cc3c(N)cccc3nc2-1	1.6	15.1	5.1	56.9*	-16.5	-16.0
CCOC(=O)c1c(NC(=O)CSc2nnnn2C)sc(C)c1C	1.8	-0.2	4.3	-7.2	-3.0	-9.0
O=C(COC(=O)c1ccc[n+]([O-])c1)Nc1ccccc1OC(F)F	-1.2	2.1	-1.8	-5.0	-2.0	3.3
Cn1cc(Br)c(C(=O)N/N=C/c2cc3c(cc2Cl)OCO3)n1	1.0	3.5	-0.5	-1.8	-24.5	0.0
